From ChEMBL document CHEMBL5303300, “EUbOPEN Chemogenomics Library - Multiplex” (2023)
“And” between values parts separate entries of the source, which are not always exact repeats. Equal entries are not always repeated.

Tested on: U2OS
Test: Multiplex assay against U2OS
Format: toxicity, cell-based
Details: human, number of replicates 2
Outline: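 Phenotypes for tubulin, mitochondrial mass and membrane permeability are expressed as per cents of healthy-nucleus cells. Cells were stained live at seeding with Hoechst33342, BioTracker Green Microtubule Cytoskeleton Dye, MitoTracker Red and Annexin V Alexa Fluor 680, then imaged after compound addition on a CQ1 microscope at 37°C and 5% CO2. Machine-learning gating in CellPathfinder separated Hoechst high-intensity objects from normal cells, divided normal cells by nuclear state (healthy, pyknosed, fragmented) and divided pyknosed cells into mitotic or apoptotic.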

[1] = 12 h, 1 µM, compound concentration 1 uM
[2] = 12 h, 10 µM, compound concentration 10 uM
[3] = 24 h, 1 µM, compound concentration 1 uM
[4] = 24 h, 10 µM, compound concentration 10 uM
[5] = 48 h, 1 µM, compound concentration 1 uM
[6] = 48 h, 10 µM, compound concentration 10 uM

CN1CCc2cc(Nc3ncc(C(F)(F)F)c(NCc4cc[nH]n4)n3)ccc2C1
Population Hoechst High Intensity Objects (%) [1]: 0%
Population Membrane Permeable-Phenotype (%) [1]: 0% and 4%
Population Mitochondria Different-Phenotype (%) [1]: 0% and 1%
Population Mitotic Cells (%) [1]: 0% and 12%
Population Normal (%) [1]: 100%
Population Healthy Nuclei (%) [2]: 33% and 57%
Population Hoechst High Intensity Objects (%) [2]: 0%
Population Membrane Permeable-Phenotype (%) [2]: 0% and 7%
Population Mitochondria Different-Phenotype (%) [2]: 0% and 5%
Population Normal (%) [2]: 100%
Population Pyknosed Nuclei (%) [2]: 16% and 27%
Population Tubulin-Different-Phenotype (%) [2]: 50% and 41%
Population Hoechst High Intensity Objects (%) [3]: 0%
Population Membrane Permeable-Phenotype (%) [3]: 0% and 6%
Population Mitochondria Different-Phenotype (%) [3]: 0% and 4%
Population Mitotic Cells (%) [3]: 0% and 8%
Population Normal (%) [3]: 100% and 99%
Population Apoptotic (%) [4]: 71% and 80%
Population Healthy Nuclei (%) [4]: 15% and 45%
Population Hoechst High Intensity Objects (%) [4]: 0% and 1%
Population Membrane Permeable-Phenotype (%) [4]: 20% and 15%
Population Mitochondria Different-Phenotype (%) [4]: 20% and 8%
Population Mitotic Cells (%) [4]: 28% and 19%
Population Normal (%) [4]: 100% and 98%
Population Pyknosed Nuclei (%) [4]: 21% and 42%
Population Tubulin-Different-Phenotype (%) [4]: 60%
Population Healthy Nuclei (%) [5]: 0% and 21%
Population Hoechst High Intensity Objects (%) [5]: 0% and 1%
Population Mitochondria Different-Phenotype (%) [5]: 0% and 22%
Population Mitotic Cells (%) [5]: 0%
Population Normal (%) [5]: 100% and 98%
Population Apoptotic (%) [6]: 93% and 88%
Population Healthy Nuclei (%) [6]: 16% and 15%
Population Hoechst High Intensity Objects (%) [6]: 1% and 0%
Population Mitotic Cells (%) [6]: 6% and 11%
Population Normal (%) [6]: 98% and 100%
Population Pyknosed Nuclei (%) [6]: 68% and 23%
Population Tubulin-Different-Phenotype (%) [6]: 80% and 66%

O=C1NC(=O)C(c2ccccc2[N+](=O)[O-])=C1Nc1ccc(O)c(Cl)c1
Population Apoptotic (%) [1]: 100% and 38%
Population Fragmented Nuclei (%) [1]: 12% and 5%
Population Healthy Nuclei (%) [1]: 80% and 83%
Population Hoechst High Intensity Objects (%) [1]: 0%
Population Membrane Permeable-Phenotype (%) [1]: 0% and 1%
Population Mitochondria Different-Phenotype (%) [1]: 0%
Population Normal (%) [1]: 100%
Population Pyknosed Nuclei (%) [1]: 8% and 10%
Population Tubulin-Different-Phenotype (%) [1]: 85% and 90%
Population Apoptotic (%) [2]: 80% and 37%
Population Fragmented Nuclei (%) [2]: 9% and 5%
Population Healthy Nuclei (%) [2]: 68% and 83%
Population Hoechst High Intensity Objects (%) [2]: 0% and 3%
Population Membrane Permeable-Phenotype (%) [2]: 6% and 3%
Population Mitochondria Different-Phenotype (%) [2]: 6% and 0%
Population Normal (%) [2]: 100% and 96%
Population Pyknosed Nuclei (%) [2]: 22% and 10%
Population Tubulin-Different-Phenotype (%) [2]: 73% and 92%
Total Cell Count [2]: 22
Population Apoptotic (%) [3]: 40% and 37%
Population Healthy Nuclei (%) [3]: 67% and 86%
Population Hoechst High Intensity Objects (%) [3]: 0%
Population Membrane Permeable-Phenotype (%) [3]: 4% and 2%
Population Mitochondria Different-Phenotype (%) [3]: 0%
Population Mitotic Cells (%) [3]: 60% and 62%
Population Normal (%) [3]: 100%
Population Pyknosed Nuclei (%) [3]: 14% and 10%
Population Tubulin-Different-Phenotype (%) [3]: 73% and 92%
Population Apoptotic (%) [4]: 66% and 31%
Population Fragmented Nuclei (%) [4]: 8% and 5%
Population Healthy Nuclei (%) [4]: 73% and 84%
Population Hoechst High Intensity Objects (%) [4]: 0%
Population Membrane Permeable-Phenotype (%) [4]: 4% and 1%
Population Mitochondria Different-Phenotype (%) [4]: 4% and 0%
Population Mitotic Cells (%) [4]: 33% and 68%
Population Normal (%) [4]: 100% and 99%
Population Pyknosed Nuclei (%) [4]: 17% and 10%
Population Tubulin-Different-Phenotype (%) [4]: 84% and 95%
Population Apoptotic (%) [5]: 71% and 55%
Population Fragmented Nuclei (%) [5]: 9% and 3%
Population Healthy Nuclei (%) [5]: 80% and 90%
Population Hoechst High Intensity Objects (%) [5]: 0%
Population Membrane Permeable-Phenotype (%) [5]: 1%
Population Mitochondria Different-Phenotype (%) [5]: 0%
Population Mitotic Cells (%) [5]: 28% and 44%
Population Normal (%) [5]: 100%
Population Pyknosed Nuclei (%) [5]: 10% and 5%
Population Tubulin-Different-Phenotype (%) [5]: 86% and 93%
Population Apoptotic (%) [6]: 22% and 31%
Population Fragmented Nuclei (%) [6]: 5% and 7%
Population Healthy Nuclei (%) [6]: 77% and 85%
Population Hoechst High Intensity Objects (%) [6]: 0% and 2%
Population Membrane Permeable-Phenotype (%) [6]: 2% and 0%
Population Mitochondria Different-Phenotype (%) [6]: 2% and 0%
Population Mitotic Cells (%) [6]: 77% and 68%
Population Normal (%) [6]: 100% and 97%
Population Pyknosed Nuclei (%) [6]: 16% and 7%
Population Tubulin-Different-Phenotype (%) [6]: 92% and 98%

CS(=O)(=O)c1ccc(C(=O)Nc2cc(F)cc(COc3cc(F)c(Br)cc3CN3CC[C@H](O)C3)c2)c(Cl)c1.O=CO
Population Apoptotic (%) [1]: 33% and 58%
Population Fragmented Nuclei (%) [1]: 2%
Population Normal (%) [1]: 100%
Population Apoptotic (%) [2]: 60% and 54%
Population Normal (%) [2]: 100%
Population Apoptotic (%) [3]: 82% and 66%
Population Fragmented Nuclei (%) [3]: 2% and 3%
Population Normal (%) [3]: 100% and 96%
Population Apoptotic (%) [4]: 61% and 71%
Population Normal (%) [4]: 100% and 99%
Population Apoptotic (%) [5]: 63% and 88%
Population Fragmented Nuclei (%) [5]: 2% and 1%
Population Normal (%) [5]: 100%
Population Apoptotic (%) [6]: 94% and 89%
Population Normal (%) [6]: 98%

Cc1ccc2c(N)c(C(=O)NC3CCc4cc(N5CC6CCC(C5)N6)ccc4C3)sc2n1.O=CO (configuration not stated)
Population Apoptotic (%) [1]: 100% and 51%
Population Fragmented Nuclei (%) [1]: 11% and 6%
Population Healthy Nuclei (%) [1]: 70% and 76%
Population Hoechst High Intensity Objects (%) [1]: 0%
Population Membrane Permeable-Phenotype (%) [1]: 16% and 7%
Population Normal (%) [1]: 100%
Population Pyknosed Nuclei (%) [1]: 17% and 16%
Population Tubulin-Different-Phenotype (%) [1]: 19% and 25%
Population Apoptotic (%) [2]: 36% and 24%
Population Healthy Nuclei (%) [2]: 22% and 29%
Population Hoechst High Intensity Objects (%) [2]: 3% and 12%
Population Membrane Permeable-Phenotype (%) [2]: 16% and 11%
Population Mitochondria Different-Phenotype (%) [2]: 50% and 51%
Population Mitotic Cells (%) [2]: 63% and 75%
Population Normal (%) [2]: 96% and 87%
Population Pyknosed Nuclei (%) [2]: 35% and 56%
Population Tubulin-Different-Phenotype (%) [2]: 50%
Population Apoptotic (%) [3]: 69% and 75%
Population Fragmented Nuclei (%) [3]: 4% and 5%
Population Healthy Nuclei (%) [3]: 69% and 77%
Population Hoechst High Intensity Objects (%) [3]: 0%
Population Membrane Permeable-Phenotype (%) [3]: 17% and 6%
Population Mitotic Cells (%) [3]: 30% and 24%
Population Normal (%) [3]: 100%
Population Pyknosed Nuclei (%) [3]: 26% and 16%
Population Tubulin-Different-Phenotype (%) [3]: 26% and 23%
Population Apoptotic (%) [4]: 56%
Population Healthy Nuclei (%) [4]: 19% and 22%
Population Hoechst High Intensity Objects (%) [4]: 8% and 11%
Population Mitochondria Different-Phenotype (%) [4]: 75% and 69%
Population Mitotic Cells (%) [4]: 43%
Population Normal (%) [4]: 91% and 88%
Population Pyknosed Nuclei (%) [4]: 39% and 64%
Population Tubulin-Different-Phenotype (%) [4]: 50% and 60%
Population Apoptotic (%) [5]: 80% and 88%
Population Fragmented Nuclei (%) [5]: 7% and 5%
Population Healthy Nuclei (%) [5]: 49% and 66%
Population Hoechst High Intensity Objects (%) [5]: 0%
Population Membrane Permeable-Phenotype (%) [5]: 14% and 19%
Population Mitochondria Different-Phenotype (%) [5]: 25% and 53%
Population Mitotic Cells (%) [5]: 20% and 11%
Population Normal (%) [5]: 100%
Population Pyknosed Nuclei (%) [5]: 43% and 28%
Population Tubulin-Different-Phenotype (%) [5]: 21% and 40%
Population Apoptotic (%) [6]: 53% and 87%
Population Healthy Nuclei (%) [6]: 31% and 12%
Population Membrane Permeable-Phenotype (%) [6]: 53% and 57%
Population Mitochondria Different-Phenotype (%) [6]: 84%
Population Normal (%) [6]: 95% and 83%
Population Pyknosed Nuclei (%) [6]: 36% and 80%
Population Tubulin-Different-Phenotype (%) [6]: 100% and 73%
